Results on eleven compounds are retold here after ChEMBL document CHEMBL3244286, “Inactivation of trypsin-like proteases by sulfonylation. Variation of positively charged group and inhibitor length” (J Med Chem, 1978).

Bounds are passed on as bounds.

In experiment [1] the target is T1, Plasma kallikrein (Homo sapiens, UniProt P03952). Briefly: Inhibition of 2 X 10^-7 M human plasma kallikrein using Z-Lys-nitrophenyl ester as substrate assessed as second-order rate inactivation constant incubated up to 1 hr at pH 7.4. Summed up:
(§1)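 Enzyme and inhibitor incubated at room temperature in 0.1 M tris chloride, pH 7.4, with no more than 1% DMF from stocks. Aliquots were withdrawn and residual activity was assayed with Z-Lys-nitrophenyl ester. Protease concentration was set by methylumbelliferyl p-guanidinobenzoate titration. Decay was first order, k1 = 0.693/t1/2 (min), and the second-order constant is k1 divided by inhibitor concentration. Incubations with little loss of activity were stopped at 1 h.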

Experiment [2] has as its target T2, Plasminogen (Homo sapiens, UniProt P00747). Briefly: Inhibition of 4.8 X 10^-7 M human plasmin using Z-Lys-nitrophenyl ester as substrate assessed as second-order rate inactivation constant incubated up to 1 hr at pH 7.4. The method in brief: as §1
Experiment [3] concerns the target Prothrombin (Bos taurus) (UniProt P00735). Briefly: Inhibition of 16 X 10^-7 M bovine thrombin using Z-Lys-nitrophenyl ester as substrate assessed as second-order rate inactivation constant incubated up to 1 hr at pH 7.4. The method in brief: as §1
The species named for a further experiment is Bos taurus. The experiment can be described thus: Inhibition of 6.4 X 10^-7 M bovine trypsin using Z-Lys-nitrophenyl ester as substrate assessed as second-order rate inactivation constant incubated up to 1 hr at pH 7.4. The method in brief: as §1
For experiment [4], the target named is Urokinase-type plasminogen activator (Homo sapiens) (UniProt P00749). Briefly: Inhibition of 2 X 10^-7 M human urokinase using Z-Lys-thiobenzyl ester as substrate assessed as second-order rate inactivation constant incubated up to 1 hr at pH 7.4. Conditions: in the assay text read “51 X 10^-7 M” for “2 X 10^-7 M”. Summed up:
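Purified urokinase incubated with inhibitor at room temperature in 0.1 M tris chloride, pH 7.4, with no more than 1% DMF. Residual activity in aliquots was read with Z-Lys-thiobenzyl ester. Enzyme was active-site titrated with methylumbelliferyl p-guanidinobenzoate. First-order k1 = 0.693/t1/2 (min), divided by inhibitor concentration to give the second-order rate. Incubations were not run past 1 h when loss was low.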

Experiment [5] has as its target T1, Plasma kallikrein. The experiment can be described thus: Competitive inhibition of 2 X 10^-7 M human plasma kallikrein using Z-Lys-nitrophenyl ester as substrate incubated up to 1 hr at pH 6. Summed up: (§2)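 Ki for competitive inhibition measured at pH 6 with Z-Lys-nitrophenyl ester as substrate. Enzyme concentrations were set by active-site titration with methylumbelliferyl p-guanidinobenzoate. Compounds were added from DMF stocks, with no more than 1% DMF in the reaction.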

Experiment [6] concerns the target T2, Plasminogen. Briefly: Competitive inhibition of 4.8 X 10^-7 M human plasmin using Z-Lys-nitrophenyl ester as substrate incubated up to 1 hr at pH 6. Summed up: as §2
The target of a further experiment is Prothrombin (Bos taurus, UniProt P00735). Briefly: Competitive inhibition of 16 X 10^-7 M bovine thrombin using Z-Lys-nitrophenyl ester as substrate incubated up to 1 hr at pH 6. The method in brief:
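Ki for competitive inhibition was determined at pH 6 against Z-Lys-nitrophenyl ester hydrolysis, following previously published procedures. Active enzyme concentration was set by titration with methylumbelliferyl p-guanidinobenzoate. Inhibitors were added from DMF stock solutions, with DMF at no more than 1% of the reaction mixture.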

Experiment [7] is described as follows: Competitive inhibition of 6.4 X 10^-7 M bovine trypsin using Z-Lys-nitrophenyl ester as substrate incubated up to 1 hr at pH 6. Details: species or system Bos taurus. Summed up:
as §2

In experiment [8] the target is Prothrombin (Bos taurus) (UniProt P00735). Briefly: Inhibition of 16 X 10^-7 M bovine thrombin using Z-Lys-nitrophenyl ester as substrate assessed as half time required for enzyme inactivation at 5X10'-5 M at pH 7.4. Summed up: as §1
For experiment [9], the target named is T1, Plasma kallikrein. The experiment can be described thus: Inhibition of 2 X 10^-7 M human plasma kallikrein using Z-Lys-nitrophenyl ester as substrate assessed as half time required for enzyme inactivation at 5X10'-6 M at pH 7.4. Conditions: in the assay text read “5.4X10'-4 M” for “5X10'-6 M”. Summed up:
as §1

Experiment [10] has as its target Urokinase-type plasminogen activator (Homo sapiens) (UniProt P00749). The experiment can be described thus: Inhibition of 51 X 10^-7 M human urokinase using Z-Lys-thiobenzyl ester as substrate assessed as second-order rate inactivation constant incubated up to 1 hr at pH 7.4.

T2 sequence (P00747 97-580 limits assumed): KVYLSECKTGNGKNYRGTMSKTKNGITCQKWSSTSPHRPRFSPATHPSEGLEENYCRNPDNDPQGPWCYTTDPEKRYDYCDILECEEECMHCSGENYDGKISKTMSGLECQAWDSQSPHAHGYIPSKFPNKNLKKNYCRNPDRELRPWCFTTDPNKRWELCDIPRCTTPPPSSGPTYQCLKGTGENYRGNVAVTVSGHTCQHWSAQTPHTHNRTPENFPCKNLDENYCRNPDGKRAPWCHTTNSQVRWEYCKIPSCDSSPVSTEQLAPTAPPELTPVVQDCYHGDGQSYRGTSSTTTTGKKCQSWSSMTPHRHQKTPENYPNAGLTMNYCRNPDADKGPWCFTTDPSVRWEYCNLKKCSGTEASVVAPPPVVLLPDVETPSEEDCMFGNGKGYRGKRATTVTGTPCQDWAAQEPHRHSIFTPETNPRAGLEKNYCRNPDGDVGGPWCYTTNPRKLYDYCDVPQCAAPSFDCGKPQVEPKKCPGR
T2 sequence (P00747 581-810 limits assumed): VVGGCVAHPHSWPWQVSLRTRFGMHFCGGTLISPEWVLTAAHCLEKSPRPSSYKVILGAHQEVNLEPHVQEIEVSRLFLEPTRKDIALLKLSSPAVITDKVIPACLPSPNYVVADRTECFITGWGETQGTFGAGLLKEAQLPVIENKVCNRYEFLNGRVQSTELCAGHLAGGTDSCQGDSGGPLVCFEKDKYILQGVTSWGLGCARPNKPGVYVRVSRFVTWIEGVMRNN
T1 sequence (P03952 20-390 limits assumed): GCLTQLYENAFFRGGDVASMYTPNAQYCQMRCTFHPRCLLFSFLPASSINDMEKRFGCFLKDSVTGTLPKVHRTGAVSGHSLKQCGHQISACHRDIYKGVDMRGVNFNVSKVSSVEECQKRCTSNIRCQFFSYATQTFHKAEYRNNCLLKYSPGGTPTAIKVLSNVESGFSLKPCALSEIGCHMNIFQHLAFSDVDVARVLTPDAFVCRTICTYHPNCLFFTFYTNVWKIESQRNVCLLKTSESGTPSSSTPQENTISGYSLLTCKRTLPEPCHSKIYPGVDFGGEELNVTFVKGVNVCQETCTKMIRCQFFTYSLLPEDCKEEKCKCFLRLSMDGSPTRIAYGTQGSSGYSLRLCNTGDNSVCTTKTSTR
T1 sequence (P03952 391-638 limits assumed): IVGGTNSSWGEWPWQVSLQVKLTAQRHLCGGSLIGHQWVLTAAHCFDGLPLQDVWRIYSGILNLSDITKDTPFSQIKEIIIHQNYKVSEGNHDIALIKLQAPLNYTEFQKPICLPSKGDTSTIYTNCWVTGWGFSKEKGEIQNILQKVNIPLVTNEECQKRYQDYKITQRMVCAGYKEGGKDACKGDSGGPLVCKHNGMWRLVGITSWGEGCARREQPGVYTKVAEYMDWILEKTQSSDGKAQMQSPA

As to `O=[N+]([O-])c1ccc(OS(=O)(=O)Cc2ccc(-[n+]3ccccc3)cc2)cc1`, the Kinact on Plasma kallikrein [1], on Plasminogen [2], on Prothrombin (Bos taurus) [3] and in the experiment filed under Bos taurus was 0 M⁻¹ s⁻¹ in each case.

On to `N=C(N)SCc1ccc(CS(=O)(=O)Oc2ccc([N+](=O)[O-])cc2)cc1`, for which the Kinact at Plasminogen [2] stood at 0.117 M⁻¹ s⁻¹; at Prothrombin (Bos taurus) [3], 0 M⁻¹ s⁻¹; in the experiment listed under Bos taurus, 25 M⁻¹ s⁻¹; in experiment [4] it was 10 M⁻¹ s⁻¹. The Ki at Plasma kallikrein [5] was found to be 320 µM; on Plasminogen [6] it was 1150 µM; at Prothrombin, 930 µM; in experiment [7] it was 390 µM.

With `CNC(=N)SCc1ccc(S(=O)(=O)Oc2ccc([N+](=O)[O-])cc2)cc1`, the Kinact at Plasma kallikrein [1], on Plasminogen [2], on Prothrombin (Bos taurus) [3] and in the experiment listed under Bos taurus was 0 M⁻¹ s⁻¹ throughout.

On to `C[S+](C)c1ccc(CS(=O)(=O)Oc2ccc([N+](=O)[O-])cc2)cc1`, for which the Kinact at Plasma kallikrein [1], at Plasminogen [2], on Prothrombin (Bos taurus) [3] and in the experiment listed under Bos taurus was 0 M⁻¹ s⁻¹ throughout.

As to `N=C(N)SCc1ccc(CS(=O)(=O)Oc2cccc([N+](=O)[O-])c2)cc1`, the Kinact is 0 M⁻¹ s⁻¹ on Plasma kallikrein [1], 0 M⁻¹ s⁻¹ at Plasminogen [2], 0 M⁻¹ s⁻¹ at Prothrombin (Bos taurus) [3] and 7.17 M⁻¹ s⁻¹ in the experiment listed under Bos taurus.

`N=C(N)SCc1ccc(S(=O)(=O)Oc2ccc([N+](=O)[O-])cc2)cc1`: the Kinact at Plasma kallikrein [1] came out at 0.183 M⁻¹ s⁻¹; at Plasminogen [2], 2.08 M⁻¹ s⁻¹; at Prothrombin (Bos taurus) [3], 9.67 M⁻¹ s⁻¹; in experiment [10], 1.53 M⁻¹ s⁻¹. Moreover, the T1/2 on Prothrombin (Bos taurus) [8] was 22 min; at Plasma kallikrein [9], more than 120 min.

Regarding `C[S+](C)Cc1ccc(S(=O)(=O)Oc2ccc([N+](=O)[O-])cc2)cc1`, the Kinact at Plasma kallikrein [1], at Plasminogen [2], at Prothrombin (Bos taurus) [3] and in the experiment listed under Bos taurus was 0 M⁻¹ s⁻¹ throughout.

Turning to `O=[N+]([O-])c1ccc(OS(=O)(=O)c2ccc(C[n+]3ccccc3)cc2)cc1`, the Kinact at Plasminogen [2], on Prothrombin (Bos taurus) [3] and in the experiment listed under Bos taurus was 0 M⁻¹ s⁻¹ throughout.

For `C[S+](C)c1cccc(CS(=O)(=O)Oc2ccc([N+](=O)[O-])cc2)c1`, the Kinact at Plasma kallikrein [1], at Plasminogen [2], on Prothrombin (Bos taurus) [3] and in the experiment filed under Bos taurus was 0 M⁻¹ s⁻¹ in each case.

In the case of `O=[N+]([O-])c1ccc(OS(=O)(=O)Cc2cccc(-[n+]3ccccc3)c2)cc1`, the Kinact (at Plasma kallikrein [1]; at Plasminogen [2]; at Prothrombin (Bos taurus) [3]; in the experiment filed under Bos taurus; in experiment [4]) was 0 M⁻¹ s⁻¹ in each case.

`C[N+](C)(C)Cc1ccc(S(=O)(=O)Oc2ccc([N+](=O)[O-])cc2)cc1`: the Kinact at Plasma kallikrein [1] is 0 M⁻¹ s⁻¹; at Plasminogen [2] it was 0.833 M⁻¹ s⁻¹; on Prothrombin (Bos taurus) [3] it was 2.45 M⁻¹ s⁻¹.
